Screening results as filed in PubChem.
Sampled rows, rich in hits. Any-hit rate of the full collection: about 2.5%.
TRPC4 act = activators of mouse TRPC4 channel; Q9QUQ5; HEK293 TRPC4beta/mu-opioid, Fluo4 calcium fluorescence; active compounds read high; B-score at 10 µM; hit rate 0.49% among 310,000; AID 2237;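 active means B-score above 5 SD of library B-scores, and initial fluorescence ratio not above library mean plus 5 SD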;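 further: positive B-score marks a calcium rise read as TRPC4 activation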
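Assay system: HEK293 stable line with TRPC4beta plus mu-opioid receptor; schedule: 45 min room-temperature Fluo4 loading, 110 s read; technique: kinetic Fluo4 calcium fluorescence; evaluation: integrated baseline-normalised fluorescence ratio, converted to per-well B score; controls: buffer (low) and maximal DAMGO (high)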
TRPC4 inh = inhibitors of mouse TRPC4 channel; Q9QUQ5; HEK293 TRPC4beta/mu-opioid, DAMGO-evoked Fluo4 calcium flux; active compounds read low; B-score at 10 µM; hit rate 0.39% among 300,000; AID 2247;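 active means B-score over 3 SD under the library average, no early fluorescence shift, positive overall ratio signal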
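test system = HEK293 cells with stable TRPC4beta plus mu-opioid receptor expression | detection = Fluo4 Ca2+ flux fluorescence | read-out = integrated fluorescence ratio relative to baseline, converted to per-well B score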
TRPC6 activator = activates the mouse TRPC6 cation channel; hit rate 0.13% among 310,000; AID 2550; HEK293-TRPC6 membrane potential dye fluorescence; active compounds read high; B-score at 10 µM; Q61143;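 active means B-score of the integrated fluorescence ratio above library mean plus 3 SD, and starting fluorescence ratio within library mean plus 5 SD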;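 further: higher score means more depolarization so channel activation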
Target sequence (Q61143 whole entry, looked up): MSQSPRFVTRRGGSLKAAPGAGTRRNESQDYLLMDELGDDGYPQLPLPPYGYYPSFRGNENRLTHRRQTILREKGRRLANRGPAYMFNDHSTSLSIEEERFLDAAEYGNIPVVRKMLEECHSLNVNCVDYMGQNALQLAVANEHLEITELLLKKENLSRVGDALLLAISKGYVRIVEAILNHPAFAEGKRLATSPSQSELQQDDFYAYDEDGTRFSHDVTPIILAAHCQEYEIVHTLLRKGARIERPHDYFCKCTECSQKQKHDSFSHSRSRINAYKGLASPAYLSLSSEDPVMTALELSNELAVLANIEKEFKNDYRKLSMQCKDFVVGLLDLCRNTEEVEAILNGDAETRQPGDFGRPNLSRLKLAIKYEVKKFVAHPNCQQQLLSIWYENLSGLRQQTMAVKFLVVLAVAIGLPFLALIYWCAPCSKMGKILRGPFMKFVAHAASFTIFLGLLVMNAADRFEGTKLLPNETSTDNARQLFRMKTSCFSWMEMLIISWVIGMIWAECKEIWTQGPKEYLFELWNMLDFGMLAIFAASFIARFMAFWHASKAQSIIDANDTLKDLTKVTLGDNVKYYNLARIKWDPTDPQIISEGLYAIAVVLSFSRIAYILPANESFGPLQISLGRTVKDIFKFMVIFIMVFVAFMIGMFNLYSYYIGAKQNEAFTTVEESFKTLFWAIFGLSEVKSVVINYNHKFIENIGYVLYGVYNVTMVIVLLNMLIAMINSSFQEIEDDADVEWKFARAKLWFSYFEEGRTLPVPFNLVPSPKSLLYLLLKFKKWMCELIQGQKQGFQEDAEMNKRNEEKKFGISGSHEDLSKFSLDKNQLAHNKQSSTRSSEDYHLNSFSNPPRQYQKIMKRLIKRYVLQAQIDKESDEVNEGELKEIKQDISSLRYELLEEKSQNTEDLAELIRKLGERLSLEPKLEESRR
TRPC6 inhibitor = inhibitors of mouse TRPC6 channel; Q61143; hit rate 1.1% among 310,000; AID 2553; HEK293-TRPC6, membrane potential dye, ACh-evoked depolarization; active compounds read low; B-score at 10 µM;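 active means B-score under library mean minus 3 SD, initial fluorescence not abnormally high, positive integrated signal ratio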;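 further: B-score derived from integrated fluorescence ratio over the kinetic read; more negative B-score means stronger inhibition of depolarization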
Platelet DG rel = platelet dense granule release activity; human platelet-rich plasma, SFLLRN dense granule ATP release, luminescence; inhibition, %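 (compounds screened at 7.5 µM in platelet-rich plasma)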; hit rate 0.22% among 300,000; AID 1663;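 active means mean replicate score, as percent of positive control, at or above 50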
TRPC4 PAM = TRPC4 (mouse) allosteric potentiation. Q9QUQ5. HEK293 TRPC4beta/mu-opioid, DAMGO EC20, Fluo-4 Ca2+ flux; active compounds read high. B-score at 10 µM. hit rate 0.42% among 310,000;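 active means B-score of calcium response area above 5 SD of library B-scores, with initial fluorescence ratio within 5 SD of library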;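 further: B-score of integrated fluorescence ratio over time as area under calcium response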
HEK293 MPD ctr = checks TRPC6 modulator effects in parental HEK293 cells. shares compounds with TRPC6 inhibitor. membrane potential dye fluorescence. membrane potential signal change, % at 10 µM. hit rate 51% among 2,400;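 active means membrane potential signal moves up or down beyond 5 SD from buffer-only wells, on both duplicate plates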
HEK293 MPD ctr 2 = second check of TRPC6 modulator effects in parental HEK293 cells; inhibition, % at 10 µM; shares compounds with TRPC6 inhibitor; membrane potential dye fluorescence; after compound, maximal acetylcholine stimulation; hit rate 14% among 2,400; AID 488926;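 active means membrane potential signal drops by more than 5 SD from the mean control signal, in both duplicate plates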;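 further: plate controls were acetylcholine ECmax control wells for no effect and buffer only wells for full effect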
TRPC4 ctr mod = selectivity of TRPC6 modulators against mouse TRPC4. HEK293 TRPC4/mu-opioid, membrane potential fluorescence. shares compounds with TRPC6 inhibitor. hit rate 69% among 2,400. percent change from control (negative = decrease, positive = increase), % at 10 µM;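 active means membrane potential signal moved up or down beyond 5 SD of buffer control wells, in both duplicate plates, actives on both sides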;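 further: plate controls were assay buffer wells for no effect and DAMGO maximal-effect wells for full effect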
TRPC4 ctr inh 2 = second check of whether TRPC6 modulators also affect mouse TRPC4; shares compounds with TRPC6 inhibitor; HEK293 TRPC4/mu-opioid, membrane potential dye fluorescence; stimulated with maximal-effect DAMGO; inhibition, % at 10 µM; hit rate 55% among 2,400;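 active means drop in membrane potential signal beyond 5 SD of the control wells in both duplicate plates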;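 further: TRPC4 counter screen for TRPC6 hits run under conditions tuned for TRPC6 not TRPC4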
TRPC6 inh conf = confirmation of mouse TRPC6 inhibitors; HEK293-TRPC6, membrane potential dye, ACh-evoked depolarization; inhibition, % at 10 µM; hit rate 43% among 3,300; shares compounds with TRPC6 inhibitor;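 active means fluorescence ratio falls more than 5 SD below the full-stimulation control mean, in both duplicate runs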;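 further: integrated fluorescence ratio of peak minus minimum over baseline after agonist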
TRPC6 act confirm = mouse TRPC6 activator confirmation; HEK293-TRPC6 membrane potential dye fluorescence, FDSS; AID 488961; shares compounds with TRPC6 inhibitor; hit rate 11% among 2,800; activation, % at 10 µM;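 active means ratio signal rise beyond 5 SD above unstimulated control wells' mean, seen in both duplicate runs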;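 further: plate controls were buffer EC0 wells for no effect and acetylcholine ECmax response for full effect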
An asterisk follows results filed as active; i = inactive; · = not tested or not shown.

SMILES	TRPC4 act	TRPC4 inh	TRPC6 activator	TRPC6 inhibitor	Platelet DG rel	TRPC4 PAM	HEK293 MPD ctr	HEK293 MPD ctr 2	TRPC4 ctr mod	TRPC4 ctr inh 2	TRPC6 inh conf	TRPC6 act confirm
CCCCC(CC)Cn1c(N)c(C#N)c2nc3ccccc3nc21 (stereo unspecified)	i	i	i	-6.02*	-0.9	i	i	i	i	i	i	i
Cc1cc(C)nc(/N=C(\N)N2CCc3ccccc32)n1	i	i	i	-6.36*	-4.4	i	i	i	-11.5%*	46.0%*	i	i
CCOc1ccc(Nc2cc(C)nc3ccc(C)cc23)cc1	i	i	i	-6.41*	0.0	i	-135.0%*	i	-29.0%*	58.0%*	50.0%*	i
NC(=O)CSc1nc2ccccc2c(=O)n1CCc1ccccc1	i	i	i	i	12.7	i	·	·	·	·	·	·
CCCc1cc(=O)oc2c(C)c(OCC(=O)NCCCn3ccnc3)ccc12	i	i	i	-5.76*	-0.9	i	-135.5%*	i	-19.5%*	i	i	i
O=C(CCCCN1CCCCC1)c1ccc2c(c1)Cc1ccccc1-2	i	i	i	i	-4.8	i	·	·	·	·	·	·
COc1ccc(-c2c[n+](CC(=O)OC3CC(C)CCC3C(C)C)c3n2CCC3)cc1 (stereo unspecified)	i	i	i	-6.12*	0.6	i	162.5%*	i	28.5%*	i	55.0%*	·
O=[N+]([O-])c1cc([N+](=O)[O-])c(Oc2c(F)ccc(F)c2F)cc1NN1CCCCC1	i	i	i	i	-4.8	i	·	·	·	·	·	·
CCCCCN1C=CC=C/C1=C\C=C(C#N)C#N	i	i	14.9*	-5.34*	6.4	i	712.5%*	i	i	i	i	100.0%*
Cc1cc(C)n(-c2nnc(C)n2/N=C/c2ccccc2OCc2ccccc2Cl)n1	i	i	13.1*	i	10.4	i	473.5%*	i	85.0%*	i	i	116.5%*
CN(C)c1nc(F)c(F)c(S(=O)(=O)c2ccccc2)c1F	i	i	i	-5.26*	-1.2	i	i	i	i	i	i	i
O=C1CCCc2ccccc2N1Cc1ccccc1	i	i	i	i	6.2	i	·	·	·	·	·	·
Cc1ccc2nc(NCc3ccccc3)[nH]c2c1	i	-5*	i	-6.53*	-4.7	i	i	i	i	97.5%*	49.0%*	i
O=c1[nH]c(SCc2ccc([N+](=O)[O-])cc2)nc2[nH]ncc12	i	i	i	i	-1.4	i	·	·	·	·	·	·
CC1CCCCN1C(=O)CSc1nnc(CSc2ncccn2)n1C (stereo unspecified)	i	i	i	i	3.7	i	·	·	·	·	·	·
CCN(CC)S(=O)(=O)c1ccc(NN=C2CCN(C)CC2)c([N+](=O)[O-])c1	i	i	i	-7.17*	-4.0	i	-83.0%*	i	-19.5%*	39.0%*	i	i
O=C1CSC(c2c(F)cccc2Cl)N1c1cccc(F)c1 (stereo unspecified)	i	i	i	-5.1*	-31.2	i	i	i	12.0%*	i	i	i
